The data set can be described thus: Toxicity liver stage against HepG2, at 10uM. Type of data set: cell-based. Further details: test concentration 10 uM, cell line HepG2-A16-CD81EGFP. Particulars: human, HepG2-A16-CD81EGFP cells; read-out: INHIBITION
Summed up: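 Uninfected HepG2-A16-CD81EGFP cells, 3 × 10^3 per well, 1536-well, plated on prespotted compound at 10 μM final, parasite-free screening media added to match infected plates; puromycin 10 μM positive, DMSO 0.5% negative; run in parallel with 48 h PbLuc assay at 37 °C, 5% CO2; viability by CellTiter-Glo luminescence, normalized to controls.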
`CC(C)N1C[C@@H](F)[C@@H](OCc2nc3ncccc3[nH]2)C1`: the cytotoxicity at 10 µM is 5.47%.

Regarding `CN1C(=O)C2(CC(=O)Nc3[nH]ncc32)c2cc(F)ccc21` (stereo not given), the cytotoxicity at 10 µM came out at 0.488%. As for `Nc1nc2c(c(NC(=O)Nc3ccccc3)n1)CCCC2`, the cytotoxicity at 10 µM was -9.74%. The same measure for `NC(=O)Cc1csc(NC(=O)C2CSCCC(=O)N2)n1` (stereo not given): 0.722%; for `O=C(NC1CCC1)c1n[nH]c2c1CNCC2`: 1.67%; for `Cc1cnc(N2C[C@@H]3[C@@H](C2)OCC(=O)N3CC2CC2)nc1`: -0.357%.

As for `O=C(c1ncccn1)N1C[C@@H]2CN(CC3CC3)CCO[C@@H]2C1`, the cytotoxicity at 10 µM was determined as 6.99%. For `CN(Cc1ccccn1)C1COC2(CCN(Cc3nccs3)CC2)C1` (stereo not given) the value was -16.2%.

Regarding `Cc1ccc(-c2noc(C3CCN3C(=O)c3c(C)noc3C)n2)s1` (stereo not given), the cytotoxicity at 10 µM is 6.09%. Regarding `C=Cn1cc(CN2CCC(c3ncc(Cl)cc3S(C)(=O)=O)CC2)c(C)n1`, the cytotoxicity at 10 µM came to 7.38%. As to `O=C(CCn1ccnc1)N1CC[C@H](Oc2ccc(F)cc2)[C@@H](O)CC1`, the cytotoxicity at 10 µM is -3.06%.

`CCn1nccc1CN(C)C(=O)Cn1nc(C)cc1C`: the cytotoxicity at 10 µM was determined as 6.18%. In the case of `Cc1nc(COC(=O)c2cccnc2C)no1`, the cytotoxicity at 10 µM is -0.2%. With `CCN(Cc1ccoc1)C(=O)Nc1ccccc1CN1CCOCC1`, the cytotoxicity at 10 µM was -14.8%. Turning to `CC(NC(=O)c1ccc2c(c1)COC2)c1cccc(N2CCOC2=O)c1` (stereo not given), the cytotoxicity at 10 µM stood at 14.9%. Regarding `CNS(=O)(=O)CC(=O)N(C1CC1)C1Cc2ccccc2C1`, the cytotoxicity at 10 µM is 3.45%. As for `O=C(NCc1nnc2ccccn12)N1CCOC(c2ccsc2)C1` (stereo not given), the cytotoxicity at 10 µM came out at 0.305%. With `CCn1cc(CNc2ccc(Br)c(OC)c2)cn1`, the cytotoxicity at 10 µM was 5.42%. The same measure for `Cc1ccc(C(=O)NCc2ccc(N(C)C)cc2)cn1`: -6.23%; for `CC(C)c1nnc(NC(=O)NC2CCOc3ccccc32)s1` (stereo not given): 18.1%; for `CN(C)c1nccc(N(C)Cc2ncnn2C)n1`: 6.09%. Turning to `O=C(CN1CCSC(c2ccccc2)C1)NCc1ccccn1` (stereo not given), the cytotoxicity at 10 µM was 14.5%. With `O=C1CCCN1c1cccc(CNCc2cc(F)ccc2F)c1`, the cytotoxicity at 10 µM amounted to 15.8%.

As to `Cc1cc(C)n(CC2CCCN2C(=O)Cc2cn3ccccc3n2)n1` (stereo not given), the cytotoxicity at 10 µM worked out at 2.47%.

`CC(Cn1cccn1)NC(=O)Nc1ccc(N(C)C)nc1` (stereo not given): the cytotoxicity at 10 µM is 14.4%.

On to `Cc1cc(C(=O)N2CCn3cc(CN4CCN(C)CC4)nc3C2)no1`, for which the cytotoxicity at 10 µM is -74.7%. For `CN1CCN(Cc2cnc3n2CCN(C(=O)c2ccnnc2)C3)CC1` the value was -81.1%; for `CN(C)C(=O)CCC1CCCN(Cc2cccc(-c3ccccn3)c2)C1` (stereo not given), 3.45%; for `CN(CC1=CCCN(Cc2cccc(C#N)c2)C1)C(=O)c1ccco1`, -5.15%. Consider `O=C(CSCC1CC1)N1CCCC2(CCC(=O)N(CC3CC3)C2)C1` (stereo not given), for which the cytotoxicity at 10 µM came to 3.8%. For `OCC1CCCN(c2ncnc3c2Cc2ccccc2OC3)C1` (stereo not given) the value was 1.44%. With `COc1ccc(CCC(=O)N2CCNCC2C(=O)N2CCCC2)cc1` (stereo not given), the cytotoxicity at 10 µM turned out to be 1.18%.

`O=C1CN(Cc2cn(CC3CCN(C4CCSCC4)CC3)nn2)CCN1`: the cytotoxicity at 10 µM was -48.2%. `CCc1ccc(CN(C)C(=O)C2CC(=O)N(c3cccc(O)c3)C2)nc1` (stereo not given): the cytotoxicity at 10 µM is -3.57%. As for `CCn1cc(S(=O)(=O)NC2CCCN(CC3CCCCC3)C2)cn1` (stereo not given), the cytotoxicity at 10 µM is -7.25%.

For `COCCN1CCN(Cc2ccc(C(C)=O)cc2)[C@H]2CS(=O)(=O)C[C@H]21`, the cytotoxicity at 10 µM is -0.571%. For `CCc1cc(NCC(N)=O)nc(N2CCCCC2)n1`, the cytotoxicity at 10 µM was 9.95%. As to `O=C(NCCn1ccnc1-c1cc2n(n1)CCCNC2)c1ccncc1`, the cytotoxicity at 10 µM was -1.84%. Take `CCN(CC1CCOCC1)C(=O)CCNC(=O)c1ccccc1F`: the cytotoxicity at 10 µM is -43.1%. As to `Cc1cc(Cl)ccc1C(=O)N1C[C@H](C2CC2)[C@@H](N)C1`, the cytotoxicity at 10 µM was -46.6%. In the case of `COc1ccc(C)cc1-n1cnnc1C1CC(=O)N(C)C1` (stereo not given), the cytotoxicity at 10 µM is -9.25%. The same measure for `Cc1nc(CN(C)Cc2cnc(N3CCOCC3)s2)no1`: 1.87%; for `COCc1nc(Cn2c(C)cc(C(F)(F)F)cc2=O)no1`: -2.74%; for `COc1cc(C)ccc1C(=O)N1CCC2(CCC(=O)N(C(C)C)C2)CC1`: 3.76%. In the case of `COCCc1ncc(CN2CCC(Oc3ccccc3C)CC2)cn1`, the cytotoxicity at 10 µM came out at 4.67%. Consider `O=C(Cc1ccc2c(c1)CCCC2)NCCNc1cnccn1`, for which the cytotoxicity at 10 µM is -0.882%.

With `Cc1noc(NC(=O)c2ccc(Br)o2)n1`, the cytotoxicity at 10 µM was -3.75%. In the case of `COc1ccnc(N2CCN(C(=O)CN3CCOCC3)CC2)n1`, the cytotoxicity at 10 µM was -0.819%. Turning to `O=C(NCCOc1ccc2c(c1)OCO2)C1CC(=O)N(C2CC2)C1` (stereo not given), the cytotoxicity at 10 µM was -6.75%.

`COc1cc(CNC(=O)c2c(C)noc2C)ccn1`: the cytotoxicity at 10 µM was -8.83%. The same measure for `CC(C)c1ccc(OCCC(=O)N2CCC(C(N)=O)CC2)cc1`: -11.5%. For `O=C(c1cnn(-c2ccccc2Cl)c1)N1CCN(CCO)CC1`, the cytotoxicity at 10 µM was -4.26%. On to `CCN1CCC(NC(=O)CN2CCCCC2Cn2cc(C)cn2)CC1` (stereo not given), for which the cytotoxicity at 10 µM was 0.144%. In the case of `Cc1cc(C)c(CNC(=O)N2CCCC2c2ccccc2)c(=O)[nH]1` (stereo not given), the cytotoxicity at 10 µM is -0.818%. Regarding `Cc1cnn(CC2CN(Cc3nc(N)c4ccccc4n3)CCO2)c1` (stereo not given), the cytotoxicity at 10 µM was 5.9%. The same measure for `Cc1cc(F)ccc1S(=O)(=O)NCc1cccc(C(=O)N2CCCC2)c1`: -1.2%; for `CCCC(=O)N(CCCN1CCOCC1)c1nc2c(F)cccc2s1`: -10.7%; for `Cc1cc(C(=O)N2CCO[C@H]3[C@H](Oc4ccccn4)CC[C@@H]32)c(C)[nH]1`: -107%. Regarding `Cc1ccc(N2C[C@H]3CCN(Cc4ccncc4)C[C@H]3C2)nn1`, the cytotoxicity at 10 µM was -111%.

As for `CNC(=O)CN1C(=O)CCC12CCCN(Cc1cccc(F)c1)C2` (stereo not given), the cytotoxicity at 10 µM was -5.51%. `c1ccc(CN2CCC3(CC2)CCN(Cc2cccnc2)C3)nc1`: the cytotoxicity at 10 µM is -78.6%. For `Cc1ncsc1CN1C[C@@H]2COC[C@]2(C(=O)NC2CC(F)(F)C2)C1` the value was -103%.

In the case of `COc1cc(N2C[C@H]3CCC[C@@H](CN(C)C)[C@H]3C2)ncn1`, the cytotoxicity at 10 µM is -78.3%. With `O=C(C1CCC1)N1CC[C@H](O)[C@@H]1Cc1cccnc1`, the cytotoxicity at 10 µM is -105%. For `c1ccc(O[C@@H]2CO[C@@]3(CCCN(CC4CCOCC4)C3)C2)nc1` the value was -82.6%.

Consider `O=C1CO[C@@H]2CN(Cc3nccs3)C[C@H]2N1Cc1ccncc1`, for which the cytotoxicity at 10 µM is -66.6%. For `Cn1cccc1C(=O)N1CC2(CCN(C(=O)c3cccnc3)C2)C1`, the cytotoxicity at 10 µM is -98.4%.

Consider `CCOCCN1C[C@@H]2CCCO[C@@H]2[C@H](NC(=O)c2cnoc2C)C1`, for which the cytotoxicity at 10 µM was -119%. For `c1cc(CN2C[C@@H]3OCCN(CCN4CCCC4)[C@@H]3C2)ccn1`, the cytotoxicity at 10 µM turned out to be 3.39%. In the case of `COc1ccnc(N2C[C@H]3CC[C@@H](C2)N(CC2CCC2)C3=O)n1`, the cytotoxicity at 10 µM is -0.054%.

For the origin of these results see ChEMBL document CHEMBL4513216, “Probing the Open Global Health Chemical Diversity Library for Multistage-Active Starting Points for Next-Generation Antimalarials” (ACS Infect Dis, 2020).
